Measured values reported in ChEMBL document CHEMBL5247578, “Effective synthesis of benzimidazoles-imidazo[1,2-a]pyrazine conjugates: A comparative study of mono-and bis-benzimidazoles for antitumor activity” (Eur J Med Chem, 2019).

Key:
Albumin [1] = target: T1, Albumin (Bos taurus, UniProt P02769); test: Binding affinity to bovine serum albumin assessed as Stern-Volmer quenching constant by fluorescence spectroscopic method; settings: cattle
Albumin [2] = target: T1, Albumin; test: Binding affinity to bovine serum albumin assessed as binding constant by Benesi-Hildebrand equation based UV-vis spectrophotometric method; settings: cattle
Calf thymus DNA = test: Displacement of ethidium bromide from calf thymus DNA assessed as Stern-Volmer quenching constant upto 85 uM by fluorescence based spectroscopic analysis; assay type: nucleic-acid assay; settings: Bos taurus
HEK293 = test: Cytotoxicity against human HEK293 cells assessed as reduction in cell viability at 0.0001 M incubated for 48 hrs by MTT colorimetric assay relative to control; assay type: toxicity, cell-based; settings: hek293, 48 h, 100 µM
PC-3 = test: Antiproliferative activity against human PC-3 cells assessed as cell growth at 0.00000001 M incubated for 48 hrs by SRB assay relative to control; assay type: functional; settings: dose 10 nM, read-out: Activity
OVCAR-8 = test: Antiproliferative activity against human OVCAR-8 cells assessed as cell growth at 0.00000001 M incubated for 48 hrs by SRB assay relative to control; assay type: functional; settings: dose 10 nM, read-out: Activity
OVCAR-4 = test: Antiproliferative activity against human OVCAR-4 cells assessed as cell growth at 0.00000001 M incubated for 48 hrs by SRB assay relative to control; assay type: functional; settings: dose 10 nM, read-out: Activity
UO-31 = test: Antiproliferative activity against human UO-31 cells assessed as cell growth inhibition by measuring lethal concentration incubated for 48 hrs by sulforhodamine B assay; assay type: functional; settings: read-out: LC50 (the source's name)
Outline: (§1)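 NCI-60 five-dose screen (10^-4 to 10^-8 M, 10-fold dilutions; DMSO stocks). Cells in RPMI 1640 with 5% FBS and 2 mM L-glutamine, preincubated 24 h, then exposed 48 h at 37 °C, 5% CO2. Fixed with cold TCA, stained with 0.4% SRB, absorbance read at 515 nm. Time-zero plates used as reference. LC50 taken from [(Ti-Tz)/Tz]×100 […].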

UACC-62 [3] = test: Antiproliferative activity against human UACC-62 cells assessed as cell growth inhibition by measuring lethal concentration incubated for 48 hrs by sulforhodamine B assay; assay type: functional; settings: read-out: LC50 (the source's name); outline: as §1
KM12 = test: Antiproliferative activity against human KM12 cells assessed as cell growth inhibition by measuring lethal concentration incubated for 48 hrs by sulforhodamine B assay; assay type: functional; settings: read-out: LC50 (the source's name)
IGROV-1 [4] = test: Growth inhibition against human IGROV-1 cells assessed as total growth inhibitory concentration incubated for 48 hrs by sulforhodamine B assay; assay type: functional
SK-MEL-2 = test: Growth inhibition against human SK-MEL-2 cells assessed as total growth inhibitory concentration incubated for 48 hrs by sulforhodamine B assay; assay type: functional
UACC-62 [5] = test: Growth inhibition against human UACC-62 cells incubated for 48 hrs by sulforhodamine B assay; assay type: functional
SNB-75 [6] = test: Growth inhibition against human SNB-75 cells incubated for 48 hrs by sulforhodamine B assay; assay type: functional
HCT-116 [7] = test: Growth inhibition against human HCT-116 cells incubated for 48 hrs by sulforhodamine B assay; assay type: functional
MCF7 = test: Antiproliferative activity against human MCF7 cells assessed as cell growth at 0.0000001 M incubated for 48 hrs by SRB assay relative to control; assay type: functional; settings: dose 100 nM, read-out: Activity
MDA-MB-468 = test: Antiproliferative activity against human MDA-MB-468 cells assessed as cell growth at 0.0000001 M incubated for 48 hrs by SRB assay relative to control; assay type: functional; settings: dose 100 nM, read-out: Activity
SR = test: Antiproliferative activity against human SR cells assessed as cell growth at 0.000001 M incubated for 48 hrs by SRB assay relative to control; assay type: functional; settings: read-out: Activity
NCI-H226 = test: Antiproliferative activity against human NCI-H226 cells assessed as cell growth at 0.000001 M incubated for 48 hrs by SRB assay relative to control; assay type: functional; settings: read-out: Activity
HCT-116 [8] = test: Antiproliferative activity against human HCT-116 cells assessed as cell growth at 0.000001 M incubated for 48 hrs by SRB assay relative to control; assay type: functional; settings: read-out: Activity
Outline: (§2)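 NCI-60 five-dose screen (10^-4 to 10^-8 M). Cells grown in RPMI 1640 with 5% FBS and 2 mM L-glutamine, plated at 5,000-40,000 cells/well and preincubated 24 h. Drug given from DMSO stock, then 48 h at 37 °C, 5% CO2. For adherent lines, cells fixed with cold TCA, SRB-stained and read at 515 nm. Percent growth taken against time-zero and untreated control.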

SF-539 = test: Antiproliferative activity against human SF-539 cells assessed as cell growth at 0.000001 M incubated for 48 hrs by SRB assay relative to control; assay type: functional; settings: read-out: Activity
SNB-19 = test: Antiproliferative activity against human SNB-19 cells assessed as cell growth at 0.000001 M incubated for 48 hrs by SRB assay relative to control; assay type: functional; settings: read-out: Activity
UACC-62 [9] = test: Antiproliferative activity against human UACC-62 cells assessed as cell growth at 0.000001 M incubated for 48 hrs by SRB assay relative to control; assay type: functional; settings: read-out: Activity
IGROV-1 [10] = test: Antiproliferative activity against human IGROV-1 cells assessed as cell growth at 0.000001 M incubated for 48 hrs by SRB assay relative to control; assay type: functional; settings: read-out: Activity
OVCAR-3 = test: Antiproliferative activity against human OVCAR-3 cells assessed as cell growth at 0.000001 M incubated for 48 hrs by SRB assay relative to control; assay type: functional; settings: read-out: Activity
A498 = test: Antiproliferative activity against human A498 cells assessed as cell growth at 0.000001 M incubated for 48 hrs by SRB assay relative to control; assay type: functional; settings: read-out: Activity
Outline: (§3)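 NCI-60 five-dose screen over 10^-4–10^-8 M (10-fold dilutions). Cells grown in RPMI 1640 with 5% FBS and 2 mM L-glutamine, seeded at 5,000–40,000 cells/well and preincubated 24 h. Drug from DMSO stock, 48 h at 37 °C, 5% CO2. Adherent cells TCA-fixed and stained with 0.4% SRB; A515 read. Percent growth = (Ti−Tz)/(C−Tz)×100, or (Ti−Tz)/Tz×100 when Ti<Tz.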

SNB-75 [11] = test: Antiproliferative activity against human SNB-75 cells assessed as cell growth at 0.00001 M incubated for 48 hrs by SRB assay relative to control; assay type: functional; settings: read-out: Activity
LOX IMVI = test: Antiproliferative activity against human LOX IMVI cells assessed as cell growth at 0.00001 M incubated for 48 hrs by SRB assay relative to control; assay type: functional; settings: read-out: Activity
A549 = test: Antiproliferative activity against human A549 cells assessed as cell growth at 0.0001 M incubated for 48 hrs by SRB assay relative to control; assay type: functional; settings: read-out: Activity; outline: as §3
EKVX = test: Antiproliferative activity against human EKVX cells assessed as cell growth at 0.0001 M incubated for 48 hrs by SRB assay relative to control; assay type: functional; settings: read-out: Activity; outline: as §2
SW-620 = test: Antiproliferative activity against human SW620 cells assessed as cell growth at 0.0001 M incubated for 48 hrs by SRB assay relative to control; assay type: functional; settings: read-out: Activity
IGROV-1 [12] = test: Antiproliferative activity against human IGROV-1 cells assessed as cell growth at 0.0001 M incubated for 48 hrs by SRB assay relative to control; assay type: functional; settings: read-out: Activity
786-0 = test: Antiproliferative activity against human 786-0 cells assessed as cell growth at 0.0001 M incubated for 48 hrs by SRB assay relative to control; assay type: functional; settings: read-out: Activity; outline: as §3

T1 sequence (P02769 whole entry): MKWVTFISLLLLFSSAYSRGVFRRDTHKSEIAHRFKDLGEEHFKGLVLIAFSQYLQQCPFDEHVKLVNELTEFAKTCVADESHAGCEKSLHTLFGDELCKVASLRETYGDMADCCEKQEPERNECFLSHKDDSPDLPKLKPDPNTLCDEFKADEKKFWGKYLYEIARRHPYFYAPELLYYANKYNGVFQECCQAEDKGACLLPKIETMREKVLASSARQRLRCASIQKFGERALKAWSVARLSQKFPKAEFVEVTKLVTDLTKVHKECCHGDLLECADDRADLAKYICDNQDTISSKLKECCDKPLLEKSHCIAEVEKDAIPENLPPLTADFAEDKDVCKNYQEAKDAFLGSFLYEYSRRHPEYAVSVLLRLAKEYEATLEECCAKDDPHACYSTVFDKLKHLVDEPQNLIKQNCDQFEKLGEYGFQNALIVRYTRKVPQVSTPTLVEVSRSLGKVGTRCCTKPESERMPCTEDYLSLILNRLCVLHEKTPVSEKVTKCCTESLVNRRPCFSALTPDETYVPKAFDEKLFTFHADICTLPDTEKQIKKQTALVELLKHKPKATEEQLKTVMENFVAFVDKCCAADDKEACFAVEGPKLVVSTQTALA

| SMILES | KSV (Albumin [1]) | Kb (Albumin [2]) | KSV (Calf thymus DNA) | Activity (HEK293) [%] | growth at 0.01 µM (PC-3) [%] | growth at 0.01 µM (OVCAR-8) [%] | growth at 0.01 µM (OVCAR-4) [%] | CC50 (UO-31) [nM] | CC50 (UACC-62 [3]) [nM] | CC50 (KM12) [nM] | TGI (IGROV-1 [4]) [nM] | TGI (SK-MEL-2) [nM] | GI50 (UACC-62 [5]) [nM] | GI50 (SNB-75 [6]) [nM] | GI50 (HCT-116 [7]) [nM] | growth at 0.1 µM (MCF7) [%] | growth at 0.1 µM (MDA-MB-468) [%] | growth at 1 µM (SR) [%] | growth at 1 µM (NCI-H226) [%] | growth at 1 µM (HCT-116 [8]) [%] | other results |
| --- | --- | --- | --- | --- | --- | --- | --- | --- | --- | --- | --- | --- | --- | --- | --- | --- | --- | --- | --- | --- | --- |
| c1ccc(Cn2cnc3ccc(-c4nc(-c5ccc6c(c5)ncn6C5CCCCC5)cn5ccnc45)cc32)cc1 | 1.14 10^5/M | 2.65 10^4/M | 0.74 10^4/M | 18.05 | 95 | 106 | 94 | > 100000 | > 100000 | > 100000 | > 100000 | 4850 | 1980 | 1190 | 1070 | 90 | 104 | 63 | 95 | 54 | growth at 1 µM (SF-539): 53%; growth at 1 µM (SNB-19): 93%; growth at 1 µM (UACC-62 [9]): 87%; growth at 1 µM (IGROV-1 [10]): 73%; growth at 1 µM (OVCAR-3): 94%; growth at 1 µM (A498): 97%; growth at 10 µM (SNB-75 [11]): -70%; growth at 10 µM (LOX IMVI): -90%; growth at 100 µM (A549): -40%; growth at 100 µM (EKVX): 14%; growth at 100 µM (SW-620): 7%; growth at 100 µM (IGROV-1 [12]): 18%; growth at 100 µM (786-0): 4% |
| COc1ccc(-c2cn3ccnc3c(-c3ccc4ncn(C5CCCCC5)c4c3)n2)cc1 | 1.16 10^5/M | 1.95 10^5/M | 0.82 10^4/M | 19.05 | 96 | 105 | 96 | > 100000 | > 100000 | > 100000 | > 100000 | > 100000 | 434 | 733 | 399 | 92 | 99 | 48 | 73 | 23 | growth at 1 µM (SF-539): 35%; growth at 1 µM (SNB-19): 45%; growth at 1 µM (UACC-62 [9]): 27%; growth at 1 µM (IGROV-1 [10]): 49%; growth at 1 µM (OVCAR-3): 19%; growth at 1 µM (A498): 44%; growth at 10 µM (SNB-75 [11]): 3%; growth at 10 µM (LOX IMVI): 17%; growth at 100 µM (A549): 16%; growth at 100 µM (EKVX): 26%; growth at 100 µM (SW-620): 19%; growth at 100 µM (IGROV-1 [12]): 24%; growth at 100 µM (786-0): 2% |
